Our source for the Stability and Drug uptake values is ChEMBL document CHEMBL1687936, “Radiosynthesis and biological evaluation of L- and D-S-(3-[18F]fluoropropyl)homocysteine for tumor imaging using positron emission tomography” (J Med Chem, 2011).

Data set [1] in a line: Metabolic stability in urine of BALB/c nude mouse xenografted with human A375 cells assessed as radioactivity after 2 hrs by HPLC analysis. Format: ADME, tissue-based, A-375. Particulars: in vivo; call rule not given here. In a few lines:
(§1)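 A375-tumored Balb/c nude mice received 18-20 MBq tracer iv. Plasma and urine were spiked with unlabeled FPHCys and KF and injected directly; tissues were sonicated in saline with carrier and centrifuged at 6000g. Radio-HPLC on C18 with methanol/phosphate buffer pH 6 gave intact fraction as authentic peak over total activity, at 0.25, 1 and 2 h.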
On the technique in general: Xenograft models place foreign cells or tissue in a host animal.

A short description of data set [2]: Metabolic stability in human A375 cells xenografted in BALB/c nude mouse assessed as radioactivity after 0.25 by HPLC analysis. Particulars: in vivo. Format: ADME, cell-based, A-375. Summed up:
as §1

Data set [3] relates to A-375. Put plainly: Cellular uptake in human A375 cells after 15 mins by gamma-counter. Particulars: a-375, 0.25 h. Format: ADME, cell-based. Summed up:
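A375 cells grown in RPMI-1640 with 10% FBS and 2 mM L-glutamine; 2.5×10^5 seeded per well overnight, counts done in triplicate. After a warm PBS wash, cells got 0.37 MBq tracer in 500 μL PBS at 37 °C. Stopped with ice-cold PBS wash, lysed in 0.2 N NaOH, counted in a γ-counter. Decay-corrected % applied dose per 10^5 cells, mean ± SD, n = 3.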

The test system of the next data set is HT-29. Nature of the data set: Drug uptake in human HT-29 cells in presence of amino acid transport system L inhibitor BCH. Format: ADME, cell-based. In a few lines:
(§2)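 Cells were prepared as for the uptake assay and preincubated at 37 °C with inhibitor at 12.5 mmol/L in PBS; controls received PBS. 0.37 MBq [18F]tracer was added and incubated 30 min at 37 °C. Cells were washed cold, lysed and γ-counted. Uptake is given as % of the control group, n = 3.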

The subject of data set [4] is A-375. Put plainly: Drug uptake in human A375 cells in presence of amino acid transport system L inhibitor BCH. Format: ADME, cell-based. Summed up:
as §2

Molecules are shown by their SMILES.

For `Cl.N[C@@H](CCSCCC[18F])C(=O)O`, the values for the Stability in data set [1] and in data set [2] were less than 4% and 90%, respectively.
With `Cl.N[C@H](CCSCCC[18F])C(=O)O`, the Drug uptake entry in the data set on A-375 [3] is “Active”; with HT-29, “Not Active”; in the data set with A-375 [4], “Not Active”.
